Thrombin inh: inhibitors of human thrombin; AID 1046; P00734; alpha-thrombin, Boc-VPR-AMC fluorogenic substrate cleavage; 220,000 tested, 0.26% active; inhibition, % at 5 µM;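 active means inhibition at or above 40%; inactive means inhibition below 40%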
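System: human alpha-thrombin protein; Compound dosing: one concentration per compound, 5 µM, with 0.2% DMSO; Timing: reaction at room temperature; Technique: AMC fluorescence, 355/460 nm; Controls: enzyme without compound as high, wells lacking enzyme as low.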
FXIIa inh 1536: factor XIIa (human) inhibition; P00748; purified FXIIa, Boc-QGR-AMC fluorogenic substrate, 2 h; inhibition, % at 5 µM; 220,000 tested, 0.3% active; AID 800; in the data active means inhibition above about 40%
Target sequence (P00748 20-372 limits assumed): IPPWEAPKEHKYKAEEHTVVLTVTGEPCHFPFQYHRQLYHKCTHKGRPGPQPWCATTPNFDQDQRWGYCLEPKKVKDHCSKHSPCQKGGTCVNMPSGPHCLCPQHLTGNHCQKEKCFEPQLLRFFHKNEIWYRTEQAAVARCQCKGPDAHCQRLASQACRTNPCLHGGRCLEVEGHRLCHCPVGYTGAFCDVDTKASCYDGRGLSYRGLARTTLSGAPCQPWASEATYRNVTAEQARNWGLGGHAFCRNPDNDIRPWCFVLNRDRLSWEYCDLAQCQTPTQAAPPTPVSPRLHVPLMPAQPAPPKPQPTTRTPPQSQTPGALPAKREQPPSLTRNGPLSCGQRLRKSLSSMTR
Target sequence (P00748 373-615 limits assumed): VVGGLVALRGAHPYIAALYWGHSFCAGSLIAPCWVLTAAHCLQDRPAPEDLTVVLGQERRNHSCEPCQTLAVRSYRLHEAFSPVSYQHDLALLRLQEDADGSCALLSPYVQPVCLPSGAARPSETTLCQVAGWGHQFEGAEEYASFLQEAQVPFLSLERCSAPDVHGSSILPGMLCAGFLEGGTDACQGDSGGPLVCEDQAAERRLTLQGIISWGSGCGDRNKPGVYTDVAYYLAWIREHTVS
FXIa inh 1536: blocks human coagulation factor XIa protease activity; P03951; purified FXIa, Boc-Glu-Ala-Arg-AMC fluorogenic substrate; inhibition, % at 5 µM; 220,000 tested, 0.14% active;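 active means inhibition of at least 40%; inactive means inhibition below 40%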;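 further: fluorescence of freed AMC excited at 355 nm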
KLK5 inh: kallikrein 5 (human) inhibition. recombinant hK5, fluorogenic AMC substrate cleavage. inhibition, % at 5 µM. 210,000 tested, 0.59% active. AID 873;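 active means inhibition of 40% or more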
S1P3 antag: blocks the human S1P3 receptor. CHO S1P3 NFAT-BLA reporter, FRET fluorescence, antagonist mode. inhibition, % at 4.98 µM. 170,000 tested, 0.27% active;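 active means inhibition above the plate cutoff, the mean inhibition of test wells on that plate plus 3 SD, cut at about 28% in these data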;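 further: cells challenged with S1P at its EC80 of 0.8 µM; blue over green emission ratio from cleaved BLA substrate after 4 h stimulation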
Redox H2O2 prof: compounds producing H2O2 with reducing agent – biochemical, NIH compound library profiling, artefact control for MLSCN library redox annotation, primary screen; 200,000 tested, 0.03% active; activation, % at 10 µM; DTT-dependent redox cycling H2O2, phenol red/HRP absorbance; 100% = 100 µM peroxide control, 0% = buffer;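 active means activation of at least 50% relative to the plate's high and low controls in the primary single-dose screen; inactive means activation below 50%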;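 further: compound incubated with DTT at 0.8 mM final as the reducing agent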
Numbers stand for hits; n = inactive; x = no result given. An excerpt weighted towards active compounds, which were near 1.2% of everything screened.

SMILES | Thrombin inh | FXIIa inh 1536 | FXIa inh 1536 | KLK5 inh | S1P3 antag | Redox H2O2 prof
CCc1nnc(NC(=O)CCC(=O)N2CCCC2)s1 | 42 | n | n | 54 | n | n
Cc1c(Cl)cccc1NC(=O)Cc1ccc([N+](=O)[O-])cc1 | 95.8 | n | n | n | n | n
COc1ccccc1NC(=O)c1sc(NC(=O)c2ccco2)c(C#N)c1C | n | n | n | n | x | n
O=C(CSc1ncnc2sccc12)Nc1ccccc1 | n | n | n | n | n | n
COc1ccc(CN(C(=O)c2ccc3c(c2)OCCO3)C(C(=O)NC2CCCCC2)c2ccc3ncccc3c2)cc1 (stereo not drawn) | n | n | n | 150 | x | n
CCCCCC(=O)OCCc1c(C)nc2nc[nH]n2c1=O | n | n | n | n | n | n
CC(C)(C)c1ccc(C(=O)Nc2ncn[nH]2)cc1 | n | n | n | n | n | n
c1ccc(CSc2ncnc3sccc23)cc1 | n | n | n | 42 | n | n
O=C(NC(Cc1c[nH]c2ccccc12)c1nnc2n1CCCCC2)c1ccc(Cl)cc1 (stereo not drawn) | n | n | n | 48 | x | n
C=CCSc1nc2ccsc2c(=O)n1-c1cccnc1 | n | n | n | n | n | n
CN(C)c1ccc(C(=O)NN2C(=O)c3ccccc3C2=O)cc1 | n | 99 | n | n | n | n
COc1ccc(Br)cc1/C=N/NC(=O)CN1CCN(Cc2ccccc2)CC1 | n | n | n | 41 | n | x
COc1ccc(-c2cc([C@H]3[C@@H]4C=CCC[C@@]4(C)C(=O)N3Cc3ccccc3)ccc2F)cc1 | n | n | n | 41.9 | x | x
CCCc1cc(NCCCO)n2c(nc3ccccc32)c1C#N | n | n | n | n | n | x
O=C1C[C@H]2[C@H](CO)[C@@H](OC(=O)c3ccc(-c4ccccc4)cc3)C[C@H]2O1 | n | n | n | 72 | n | x
CCc1ccc(NC(=S)Nc2ccc(S(=O)(=O)Nc3ncccn3)cc2)cc1 | n | n | n | n | n | n
C/C(Cc1ccccc1)=N\NC(=O)CNC(=O)c1cccc(Cl)c1 | n | n | n | n | n | x
COc1cccc(/C=N/NC(=O)c2ccoc2C)c1 | n | n | n | n | n | x
O=C(O)COc1ccccc1/C=N/NC(=O)CSc1nnc(-c2ccc(Cl)cc2)n1C1CCCCC1 | n | n | n | n | n | x
CC(C)[C@H](NC(=O)[C@H](CCCN=C(N)N)NC(=O)NC(Cc1ccccc1)C(=O)O)C(=O)NC(C=O)CCCN=C(N)N (stereo partly drawn) | n | 47.4 | 43.4 | n | n | n
Cc1ccc(OCC(=O)Nc2ccc([N+](=O)[O-])cc2)cc1 | n | n | n | n | n | n
COc1ccc(C(=O)Nc2ccccc2C(=O)NCc2ccco2)cc1OC | n | n | n | 42 | n | n
CC1CCc2c(sc3nc(SCC(=O)NCc4ccco4)nc(N)c23)C1 (stereo not drawn) | n | n | n | n | 92 | n
Cc1cc(C)c(S(=O)(=O)N2CCN(c3ccc([N+](=O)[O-])c(NCC4CCCO4)c3)CC2)c(C)c1 (stereo not drawn) | n | n | n | 41 | x | n
CC(C)(C)c1ccc(C(=O)Cn2nc(C(=O)O)c3ccccc3c2=O)cc1 | n | n | n | 44 | n | x
SMILES | Thrombin inh | FXIIa inh 1536 | FXIa inh 1536 | KLK5 inh | S1P3 antag | Redox H2O2 prof
Nc1nc(SCn2nnc3ccccc3c2=O)n[nH]1 | n | 40 | n | n | n | n
CC(=O)N/C(=C\c1ccccc1)C(=O)OCC(=O)NC(C)C12CC3CC(CC(C3)C1)C2 (stereo not drawn) | n | n | n | n | n | n
CCC(=O)c1ccc(OCc2ccc(C(=O)OC)cc2)c(OC)c1 | n | n | n | 57.4 | x | n
CCOC(=O)c1oc2ccccc2c1NC(=O)c1ccccc1OC | n | n | n | 60 | n | n
O=C(O)C(Cc1c[nH]c2ccccc12)N1CCS(=O)(=O)CC1 (stereo not drawn) | n | n | n | n | n | n
COC(=O)Nc1ccc(S(=O)(=O)N2CCCC(C(=O)O)C2)cc1 (stereo not drawn) | n | n | n | n | n | n
CC1(C)CC(=O)C2=C(C1)N=C1SCCC(=O)N1C2c1cccc([N+](=O)[O-])c1 (stereo not drawn) | n | x | n | n | n | n
Cn1c(SCC(=O)Nc2cccnc2)nnc1-c1ccccc1F | n | n | n | n | n | n
O=C(NCc1cccnc1)c1nnc(Cc2ccc(F)cc2)o1 | n | n | n | n | n | n
Cc1cccc(/C=N/n2c(C)cc(C)c(C#N)c2=O)c1 | n | n | n | n | x | n
CCOc1ccc(C(=O)NCc2ccco2)cc1 | n | n | n | n | n | n
COc1ccccc1N=Cc1nc(-c2ccccc2)oc1OC(C)=O | n | n | 43 | n | x | n

Screening results deposited in PubChem BioAssay by several laboratories.
